Laboratory results taken from ChEMBL document CHEMBL4689842, “EUbOPEN Chemogenomics Library wave 1” (2021).
“And” between values parts separate entries of the source, which are not always exact repeats. Equal values may be shown once.

System: Fibroblast
Assay: Multiplex assay against human fibroblast
Assay type: toxicity, cell-based
Outline: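 With compound added, live cells were imaged on a CQ1 microscope at 37°C and 5% CO2; staining with Hoechst33342, BioTracker Green Microtubule Cytoskeleton Dye, MitoTracker Red and Annexin V Alexa Fluor 680 had been done at seeding. The CellPathfinder machine-learning gating scheme split cells into Hoechst high-intensity objects or normal cells, normal cells into healthy, pyknosed or fragmented nuclei, and pyknosed cells into mitotic or apoptotic. The tubulin, mitochondrial-mass and membrane-permeability phenotypes are per cents of healthy-nucleus cells.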

[1] = 12 h, 1 µM, compound concentration 1 uM, replicate 1
[2] = 12 h, 1 µM, compound concentration 1 uM, replicate 2
[3] = 12 h, 10 µM, compound concentration 10 uM, replicate 1
[4] = 12 h, 10 µM, compound concentration 10 uM, replicate 2
[5] = 24 h, 1 µM, compound concentration 1 uM, replicate 1
[6] = 24 h, 1 µM, compound concentration 1 uM, replicate 2
[7] = 24 h, 10 µM, compound concentration 10 uM, replicate 1
[8] = 24 h, 10 µM, compound concentration 10 uM, replicate 2
[9] = 48 h, 1 µM, compound concentration 1 uM, replicate 1
[10] = 48 h, 1 µM, compound concentration 1 uM, replicate 2
[11] = 48 h, 10 µM, compound concentration 10 uM, replicate 1
[12] = 48 h, 10 µM, compound concentration 10 uM, replicate 2

SMILES: CC(C)NC(=O)N1CC[C@H](NC2=Nc3cc(F)ccc3N(CC(F)F)c3ccc(Cl)cc32)C1
- Population Apoptotic (%) [1]: 68%
- Population Fragmented Nuclei (%) [1]: 27%
- Population Healthy Nuclei (%) [1]: 30%
- Population Hoechst High Intensity Objects (%) [1]: 12%
- Population Membrane Permeable-Phenotype (%) [1]: 4%
- Population Mitochondria Different-Phenotype (%) [1]: 4%
- Population Mitotic Cells (%) [1]: 31%
- Population Normal (%) [1]: 87%
- Population Pyknosed Nuclei (%) [1]: 42%
- Population Tubulin-Different-Phenotype (%) [1]: 14%
- Total Cell Count [1]: 79
- Population Apoptotic (%) [2]: 33%
- Population Fragmented Nuclei (%) [2]: 5%
- Population Healthy Nuclei (%) [2]: 89%
- Population Hoechst High Intensity Objects (%) [2]: 9%
- Population Mitochondria Different-Phenotype (%) [2]: 18%
- Population Mitotic Cells (%) [2]: 66%
- Population Normal (%) [2]: 90%
- Population Pyknosed Nuclei (%) [2]: 5%
- Total Cell Count [2]: 293
- Population Apoptotic (%) [3]: 70%
- Population Fragmented Nuclei (%) [3]: 29%
- Population Healthy Nuclei (%) [3]: 40%
- Population Hoechst High Intensity Objects (%) [3]: 13%
- Population Membrane Permeable-Phenotype (%) [3]: 8%
- Population Mitochondria Different-Phenotype (%) [3]: 21%
- Population Mitotic Cells (%) [3]: 29%
- Population Normal (%) [3]: 86%
- Population Pyknosed Nuclei (%) [3]: 29%
- Population Tubulin-Different-Phenotype (%) [3]: 89%
- Total Cell Count [3]: 160
- Population Apoptotic (%) [4]: 0%
- Population Fragmented Nuclei (%) [4]: 6%
- Population Healthy Nuclei (%) [4]: 81%
- Population Membrane Permeable-Phenotype (%) [4]: 13%
- Population Mitochondria Different-Phenotype (%) [4]: 63%
- Population Mitotic Cells (%) [4]: 100%
- Population Pyknosed Nuclei (%) [4]: 11%
- Population Tubulin-Different-Phenotype (%) [4]: 58%
- Total Cell Count [4]: 62
- Population Apoptotic (%) [5]: 62%
- Population Fragmented Nuclei (%) [5]: 21%
- Population Healthy Nuclei (%) [5]: 40%
- Population Hoechst High Intensity Objects (%) [5]: 9%
- Population Membrane Permeable-Phenotype (%) [5]: 25%
- Population Mitochondria Different-Phenotype (%) [5]: 6%
- Population Mitotic Cells (%) [5]: 37%
- Population Normal (%) [5]: 90%
- Population Pyknosed Nuclei (%) [5]: 38%
- Population Tubulin-Different-Phenotype (%) [5]: 22%
- Total Cell Count [5]: 84
- Population Apoptotic (%) [6]: 50%
- Population Fragmented Nuclei (%) [6]: 5%
- Population Healthy Nuclei (%) [6]: 88%
- Population Hoechst High Intensity Objects (%) [6]: 6%
- Population Membrane Permeable-Phenotype (%) [6]: 6%
- Population Mitochondria Different-Phenotype (%) [6]: 19%
- Population Mitotic Cells (%) [6]: 50%
- Population Normal (%) [6]: 93%
- Population Pyknosed Nuclei (%) [6]: 5%
- Population Tubulin-Different-Phenotype (%) [6]: 9%
- Total Cell Count [6]: 281
- Population Apoptotic (%) [7]: 64%
- Population Fragmented Nuclei (%) [7]: 32%
- Population Healthy Nuclei (%) [7]: 45%
- Population Hoechst High Intensity Objects (%) [7]: 13%
- Population Membrane Permeable-Phenotype (%) [7]: 10%
- Population Mitochondria Different-Phenotype (%) [7]: 46%
- Population Mitotic Cells (%) [7]: 35%
- Population Normal (%) [7]: 86%
- Population Pyknosed Nuclei (%) [7]: 21%
- Population Tubulin-Different-Phenotype (%) [7]: 92%
- Total Cell Count [7]: 163
- Population Apoptotic (%) [8]: 83%
- Population Fragmented Nuclei (%) [8]: 13%
- Population Healthy Nuclei (%) [8]: 73%
- Population Hoechst High Intensity Objects (%) [8]: 10%
- Population Membrane Permeable-Phenotype (%) [8]: 6%
- Population Mitochondria Different-Phenotype (%) [8]: 57%
- Population Mitotic Cells (%) [8]: 16%
- Population Normal (%) [8]: 90%
- Population Pyknosed Nuclei (%) [8]: 13%
- Population Tubulin-Different-Phenotype (%) [8]: 51%
- Total Cell Count [8]: 75
- Population Apoptotic (%) [9]: 52%
- Population Fragmented Nuclei (%) [9]: 17%
- Population Healthy Nuclei (%) [9]: 58%
- Population Hoechst High Intensity Objects (%) [9]: 12%
- Population Membrane Permeable-Phenotype (%) [9]: 23%
- Population Mitochondria Different-Phenotype (%) [9]: 2%
- Population Mitotic Cells (%) [9]: 47%
- Population Normal (%) [9]: 87%
- Population Pyknosed Nuclei (%) [9]: 23%
- Population Tubulin-Different-Phenotype (%) [9]: 20%
- Total Cell Count [9]: 83
- Population Apoptotic (%) [10]: 33%
- Population Fragmented Nuclei (%) [10]: 37%
- Population Healthy Nuclei (%) [10]: 59%
- Population Hoechst High Intensity Objects (%) [10]: 25%
- Population Mitochondria Different-Phenotype (%) [10]: 3%
- Population Mitotic Cells (%) [10]: 66%
- Population Normal (%) [10]: 74%
- Population Pyknosed Nuclei (%) [10]: 3%
- Population Tubulin-Different-Phenotype (%) [10]: 33%
- Total Cell Count [10]: 126
- Population Apoptotic (%) [11]: 62%
- Population Fragmented Nuclei (%) [11]: 41%
- Population Healthy Nuclei (%) [11]: 48%
- Population Hoechst High Intensity Objects (%) [11]: 20%
- Population Membrane Permeable-Phenotype (%) [11]: 15%
- Population Mitochondria Different-Phenotype (%) [11]: 21%
- Population Mitotic Cells (%) [11]: 37%
- Population Normal (%) [11]: 80%
- Population Pyknosed Nuclei (%) [11]: 10%
- Population Tubulin-Different-Phenotype (%) [11]: 90%
- Total Cell Count [11]: 190
- Population Apoptotic (%) [12]: 100%
- Population Fragmented Nuclei (%) [12]: 24%
- Population Healthy Nuclei (%) [12]: 74%
- Population Hoechst High Intensity Objects (%) [12]: 7%
- Population Membrane Permeable-Phenotype (%) [12]: 6%
- Population Mitochondria Different-Phenotype (%) [12]: 1%
- Population Mitotic Cells (%) [12]: 0%
- Population Normal (%) [12]: 92%
- Population Pyknosed Nuclei (%) [12]: 1%
- Population Tubulin-Different-Phenotype (%) [12]: 56%
- Total Cell Count [12]: 88

SMILES: CCOC(=O)Nc1cc(-c2ccc(C)c(NS(C)(=O)=O)c2)nn2c(C)nnc12
- Population Apoptotic (%) [1]: 75%
- Population Fragmented Nuclei (%) [1]: 30%
- Population Healthy Nuclei (%) [1]: 44%
- Population Hoechst High Intensity Objects (%) [1]: 9%
- Population Membrane Permeable-Phenotype (%) [1]: 9%
- Population Mitochondria Different-Phenotype (%) [1]: 9%
- Population Mitotic Cells (%) [1]: 24%
- Population Normal (%) [1]: 90%
- Population Pyknosed Nuclei (%) [1]: 24%
- Population Tubulin-Different-Phenotype (%) [1]: 10%
- Total Cell Count [1]: 184
- Population Apoptotic (%) [2]: 60%
- Population Fragmented Nuclei (%) [2]: 55%
- Population Healthy Nuclei (%) [2]: 34%
- Population Hoechst High Intensity Objects (%) [2]: 35%
- Population Membrane Permeable-Phenotype (%) [2]: 16%
- Population Mitochondria Different-Phenotype (%) [2]: 16%
- Population Mitotic Cells (%) [2]: 40%
- Population Normal (%) [2]: 64%
- Population Pyknosed Nuclei (%) [2]: 9%
- Population Tubulin-Different-Phenotype (%) [2]: 11%
- Total Cell Count [2]: 81
- Population Apoptotic (%) [3]: 70% and 66%
- Population Fragmented Nuclei (%) [3]: 30% and 28%
- Population Healthy Nuclei (%) [3]: 45% and 56%
- Population Hoechst High Intensity Objects (%) [3]: 15% and 13%
- Population Mitochondria Different-Phenotype (%) [3]: 9% and 14%
- Population Mitotic Cells (%) [3]: 29% and 33%
- Population Normal (%) [3]: 84% and 86%
- Population Pyknosed Nuclei (%) [3]: 23% and 15%
- Total Cell Count [3]: 84 and 231
- Population Apoptotic (%) [4]: 50% and 40%
- Population Healthy Nuclei (%) [4]: 86%
- Population Membrane Permeable-Phenotype (%) [4]: 9% and 0%
- Population Mitotic Cells (%) [4]: 50% and 60%
- Population Normal (%) [4]: 77% and 97%
- Population Pyknosed Nuclei (%) [4]: 2% and 5%
- Total Cell Count [4]: 88 and 101
- Population Apoptotic (%) [5]: 61%
- Population Fragmented Nuclei (%) [5]: 31%
- Population Healthy Nuclei (%) [5]: 55%
- Population Hoechst High Intensity Objects (%) [5]: 12%
- Population Membrane Permeable-Phenotype (%) [5]: 12%
- Population Mitochondria Different-Phenotype (%) [5]: 2%
- Population Mitotic Cells (%) [5]: 38%
- Population Normal (%) [5]: 87%
- Population Pyknosed Nuclei (%) [5]: 12%
- Population Tubulin-Different-Phenotype (%) [5]: 2%
- Total Cell Count [5]: 186
- Population Apoptotic (%) [6]: 50%
- Population Fragmented Nuclei (%) [6]: 48%
- Population Healthy Nuclei (%) [6]: 42%
- Population Hoechst High Intensity Objects (%) [6]: 31%
- Population Membrane Permeable-Phenotype (%) [6]: 26%
- Population Mitochondria Different-Phenotype (%) [6]: 5%
- Population Mitotic Cells (%) [6]: 50%
- Population Normal (%) [6]: 68%
- Population Pyknosed Nuclei (%) [6]: 8%
- Population Tubulin-Different-Phenotype (%) [6]: 15%
- Total Cell Count [6]: 66
- Population Apoptotic (%) [7]: 60% and 56%
- Population Fragmented Nuclei (%) [7]: 22% and 18%
- Population Healthy Nuclei (%) [7]: 47% and 66%
- Population Hoechst High Intensity Objects (%) [7]: 6% and 12%
- Population Membrane Permeable-Phenotype (%) [7]: 22% and 8%
- Population Mitochondria Different-Phenotype (%) [7]: 6% and 4%
- Population Mitotic Cells (%) [7]: 39% and 43%
- Population Normal (%) [7]: 94% and 88%
- Population Pyknosed Nuclei (%) [7]: 29% and 15%
- Total Cell Count [7]: 100 and 225
- Population Healthy Nuclei (%) [8]: 46% and 90%
- Population Membrane Permeable-Phenotype (%) [8]: 3% and 0%
- Population Mitochondria Different-Phenotype (%) [8]: 10% and 16%
- Population Mitotic Cells (%) [8]: 100% and 71%
- Population Normal (%) [8]: 71% and 97%
- Total Cell Count [8]: 88 and 137
- Population Apoptotic (%) [11]: 54%
- Population Fragmented Nuclei (%) [11]: 30%
- Population Healthy Nuclei (%) [11]: 56%
- Population Hoechst High Intensity Objects (%) [11]: 16%
- Population Membrane Permeable-Phenotype (%) [11]: 16%
- Population Mitochondria Different-Phenotype (%) [11]: 0%
- Population Mitotic Cells (%) [11]: 45%
- Population Normal (%) [11]: 83%
- Population Pyknosed Nuclei (%) [11]: 12%
- Population Tubulin-Different-Phenotype (%) [11]: 8%
- Total Cell Count [11]: 105
- Population Apoptotic (%) [12]: 100%
- Population Fragmented Nuclei (%) [12]: 18%
- Population Healthy Nuclei (%) [12]: 80%
- Population Hoechst High Intensity Objects (%) [12]: 10%
- Population Membrane Permeable-Phenotype (%) [12]: 2%
- Population Mitochondria Different-Phenotype (%) [12]: 1%
- Population Mitotic Cells (%) [12]: 0%
- Population Normal (%) [12]: 89%
- Population Pyknosed Nuclei (%) [12]: 0%
- Population Tubulin-Different-Phenotype (%) [12]: 1%
- Total Cell Count [12]: 114
